Calls of active or inactive are those of the source. The rule behind the calls is not given here.
Tests used:
[1] = system: Mus musculus; experiment: Anti-hyperalgesic activity against Swiss albino mouse assessed as reduction in paw lickings at 10 mg/kg, ip administered 30 mins prior to capsaicin injection relative to control; type: functional
Method in brief: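 Swiss albino mice, 5 per group; compound given i.p. 30 min before 20 μL capsaicin injected into plantar surface of right hind paw. […] Paw lickings and twitchings counted over 10 min after capsaicin as hyperalgesia indicator; mean ± SEM, one-way ANOVA with Tukey's test versus control.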

[2] = system: Mus musculus; experiment: Anti-inflammatory activity against Swiss albino mouse assessed as reduction in paw thickness at 10 mg/kg, ip administered 30 mins prior to dextran injection measured after 4 hrs by vernier calliper analysis relative to control; type: functional
Method in brief: (§1)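 Swiss albino mice, 5 per group. […] Paw thickness measured by vernier calipers at 1, 2, 3, 4, 6 and 24 h. Reduction expressed relative to control; mean ± SEM.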

[3] = system: Glycine max; experiment: Competitive inhibition of soyabean 5-LOX using arachidonic acid as substrate by double reciprocal plot analysis
Method in brief: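 Arachidonic acid in HEPES:DMSO (1:1) at 2 mM, added in 5 μL increments (50 μM final each) to fixed enzyme. Change in substrate absorbance at maxima plotted double-reciprocally, without inhibitor and with 10 μM or 20 μM inhibitor; intersection of the extrapolated lines indicates inhibition type.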

[4] = target: T1, Prostaglandin G/H synthase 1 (Ovis aries, UniProt P05979); experiment: Inhibition of ovine COX-1 assessed as PGF2alpha formation using arachidonic acid as substrate pretreated with compound for 20 mins prior to substrate addition by spectrophotometric analysis
T1 sequence (P05979 whole entry): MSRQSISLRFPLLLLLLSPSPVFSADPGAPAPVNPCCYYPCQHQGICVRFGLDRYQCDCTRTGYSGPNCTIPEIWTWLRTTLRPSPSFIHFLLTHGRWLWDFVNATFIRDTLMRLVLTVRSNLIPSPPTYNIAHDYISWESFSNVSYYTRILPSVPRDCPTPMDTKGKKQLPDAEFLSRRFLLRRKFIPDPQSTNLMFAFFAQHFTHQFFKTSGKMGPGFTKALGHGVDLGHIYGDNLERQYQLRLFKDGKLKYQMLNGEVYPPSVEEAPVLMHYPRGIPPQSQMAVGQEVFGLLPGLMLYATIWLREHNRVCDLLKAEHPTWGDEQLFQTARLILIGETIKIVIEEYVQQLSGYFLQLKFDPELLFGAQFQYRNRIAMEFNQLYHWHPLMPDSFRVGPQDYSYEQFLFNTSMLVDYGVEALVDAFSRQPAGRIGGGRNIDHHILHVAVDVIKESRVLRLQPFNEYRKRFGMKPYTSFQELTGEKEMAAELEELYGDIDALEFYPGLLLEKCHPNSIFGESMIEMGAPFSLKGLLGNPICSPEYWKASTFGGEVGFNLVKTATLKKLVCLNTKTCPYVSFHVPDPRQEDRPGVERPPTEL

[5] = Inhibition of soyabean 5-LOX using arachidonic acid as substrate by microplate scanning spectrophotometer analysis; set-up: species or system Glycine max
Method in brief: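 Soybean lipoxygenase in assay buffer was mixed with compound (DMSO solutions at 0.01 to 100 μM, 1:10 into enzyme solution). Reaction started with arachidonic acid; plate shaken 5 min, chromogen added, shaken 5 min, read at 490 nm. Blanks and positive controls included. Duplicates, deviation <5%, averaged; percent inhibition calculated from activity.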

[6] = Competitive inhibition of soyabean 5-LOX by UV-Visible spectrophotometry; set-up: species or system Glycine max
[7] = target: T2, Prostaglandin G/H synthase 2 (Homo sapiens) (UniProt P35354)
T2 sequence (whole entry): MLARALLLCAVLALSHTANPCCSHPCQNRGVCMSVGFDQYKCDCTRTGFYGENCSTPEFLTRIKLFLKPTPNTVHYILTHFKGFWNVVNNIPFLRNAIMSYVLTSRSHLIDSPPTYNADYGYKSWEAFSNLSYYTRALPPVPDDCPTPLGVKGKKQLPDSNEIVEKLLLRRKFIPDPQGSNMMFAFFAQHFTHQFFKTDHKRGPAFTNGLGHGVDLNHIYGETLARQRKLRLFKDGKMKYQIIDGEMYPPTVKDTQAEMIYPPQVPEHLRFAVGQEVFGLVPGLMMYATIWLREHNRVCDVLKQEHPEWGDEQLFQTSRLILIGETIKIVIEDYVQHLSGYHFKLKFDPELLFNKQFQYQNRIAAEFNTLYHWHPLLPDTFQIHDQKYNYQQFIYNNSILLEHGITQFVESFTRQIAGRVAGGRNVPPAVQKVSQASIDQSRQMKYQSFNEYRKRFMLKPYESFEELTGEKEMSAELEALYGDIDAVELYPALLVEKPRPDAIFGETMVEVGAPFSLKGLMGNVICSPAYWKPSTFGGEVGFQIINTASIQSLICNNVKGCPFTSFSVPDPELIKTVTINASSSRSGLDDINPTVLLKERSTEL

[8] = system: Mus musculus; experiment: Anti-hyperalgesic activity against Swiss albino mouse assessed as reduction in paw lickings at 5 mg/kg, ip administered 30 mins prior to capsaicin injection relative to control; type: functional
[9] = system: Glycine max
[10] = target: T3, Prostaglandin G/H synthase 2 (Homo sapiens, UniProt P35354); experiment: Competitive inhibition of human recombinant COX-2 by UV-Visible spectrophotometry
T3 sequence (P35354 whole entry): T2 sequence (whole entry)
Method in brief: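 Double reciprocal plot from UV-vis absorbance change at the maximum. Arachidonic acid in HEPES:DMSO (1:1) added in 5 µl increments (each giving 50 µM final) to a fixed enzyme concentration. Repeated with inhibitor at fixed 10 µM and 20 µM. Type of inhibition taken from where the extrapolated trails meet; also from IC50 versus Ki comparison.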

[11] = system: Mus musculus; experiment: Anti-hyperalgesic activity against Swiss albino mouse assessed as reduction in paw lickings at 5 mg/kg, ip administered 30 mins prior to capsaicin injection and 30 mins after 200 ug misoprostol injection; type: functional, organism-based
Method in brief: (§2)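 Mice (5 per group, 7 groups), all treatments i.p. Misoprostol (200 μg) or substance P (10 μg) given 30 min before test compound (5 mg Kg⁻¹); capsaicin (20 μL) injected into right hind paw plantar surface 30 min later. Controls received normal saline. Paw lickings counted over 10 min after capsaicin.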

[12] = system: Mus musculus; experiment: Anti-hyperalgesic activity against Swiss albino mouse assessed as reduction in paw lickings at 5 mg/kg, ip administered 30 mins prior to capsaicin injection and 30 mins after 10 ug substance-P injection; type: functional, organism-based; method in brief: as §2
[13] = system: Mus musculus; experiment: Anti-inflammatory activity against Swiss albino mouse assessed as reduction in paw thickness at 5 mg/kg, ip administered 30 mins prior to dextran injection measured after 4 hrs by vernier calliper analysis relative to control; type: functional; method in brief: as §1
[14] = system: Mus musculus; experiment: Acute toxicity against Swiss albino mouse assessed as histological changes in kidney at 5 to 300 mg, po measured after 14 days; type: organism-based; details: in vivo, 336 h
Method in brief: (§3)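 Oral single doses of 5 mg, 50 mg and 300 mg to mice in three groups of three. Observed continuously for 4 h for signs of toxicity, then at regular intervals over the first 24 h and once daily for 14 days. Animals sacrificed at day 14; histology of liver, kidney and heart.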

[15] = system: Mus musculus; experiment: Acute toxicity against Swiss albino mouse assessed as lesser inflammatory cells and decreased area of necrosis in stomach at 5 to 300 mg, po measured after 14 days; type: organism-based; details: in vivo, 336 h
[16] = system: Mus musculus; experiment: Acute toxicity against Swiss albino mouse assessed as histological changes in heart at 5 to 300 mg, po measured after 14 days; type: organism-based; details: in vivo, 336 h; method in brief: as §3
[17] = system: Mus musculus; experiment: Acute toxicity against Swiss albino mouse assessed as histological changes in liver at 5 to 300 mg, po measured after 14 days; type: organism-based; details: in vivo, 336 h; method in brief: as §3

IC50 [4] [nM] | IC50 [5] [nM] | Ki [6] [nM] | Ka [7] | Ka [9] | Ki [10] [nM] | SMILES | also measured
43500 | 4 | 64 | 3.25 ×10⁶ /M | 2.06 ×10⁶ /M | 5 | Cc1ccc(S(=O)(=O)n2cc(C(=O)C(=O)NCC(=O)N[C@@H](Cc3c[nH]c4ccccc34)C(=O)O)c3ccccc32)cc1 | inhibition [3]: Active; inhibition in vivo at 5 mg/kg [8]: 88%; inhibition in vivo at 10 mg/kg [1]: 96%
> 100000 | 5 | 232 | 1.9 ×10³ /M | 2.99 ×10⁵ /M | 3120 | Cc1ccc(S(=O)(=O)n2cc(C(=O)C(=O)NCC(=O)NCC(=O)O)c3ccccc32)cc1 | inhibition [3]: Active; inhibition in vivo at 5 mg/kg [8]: 90%
87200 | 10 |  |  |  |  | Cc1ccc(S(=O)(=O)n2cc(C(=O)C(=O)N[C@@H](Cc3c[nH]c4ccccc34)C(=O)O)c3ccccc32)cc1 | 
98300 | 15200 |  |  |  |  | Cc1ccc(S(=O)(=O)n2cc(C(=O)C(=O)NCC(=O)N[C@H](Cc3c[nH]c4ccccc34)C(=O)O)c3ccccc32)cc1 | 
65500 | 12200 |  |  |  |  | COC(=O)[C@@H](Cc1c[nH]c2ccccc12)NC(=O)CNC(=O)C(=O)c1cn(S(=O)(=O)c2ccc(C)cc2)c2ccccc12 | 
71300 | 8380 |  |  |  |  | COC(=O)CNC(=O)[C@@H](Cc1c[nH]c2ccccc12)NC(=O)C(=O)c1cn(S(=O)(=O)c2ccc(C)cc2)c2ccccc12 | 
90900 | 1000 | 753 | 9.87 ×10³ /M | 7.7 ×10⁴ /M | 1340 | COC(=O)[C@H](Cc1c[nH]c2ccccc12)NC(=O)CNC(=O)C(=O)c1cn(S(=O)(=O)c2ccc(C)cc2)c2ccccc12 | 
9890 | 800 | 946 | 7.91 ×10³ /M | 5.6 ×10⁴ /M | 2900 | COC(=O)CNC(=O)[C@H](Cc1c[nH]c2ccccc12)NC(=O)C(=O)c1cn(S(=O)(=O)c2ccc(C)cc2)c2ccccc12 | 
> 100000 | 5610 |  |  |  |  | Cc1ccc(S(=O)(=O)n2cc(C(=O)C(=O)N[C@H](Cc3c[nH]c4ccccc34)C(=O)NCC(=O)O)c3ccccc32)cc1 | 

Further lines, the compound ahead of its results:

SMILES | IC50 [4] [nM] | IC50 [5] [nM] | Ki [6] [nM] | Ka [7] | Ka [9] | Ki [10] [nM] | also measured
O=C(O)Cc1ccccc1Nc1c(Cl)cccc1Cl [DICLOFENAC] |  |  |  |  |  |  | inhibition in vivo at 10 mg/kg [1]: 90%; inhibition in vivo at 10 mg/kg [2]: 42%
Cc1ccc(S(=O)(=O)n2cc(C(=O)C(=O)N[C@@H](Cc3cnc[nH]3)C(=O)N[C@@H](CCC(=O)O)C(=O)O)c3ccccc32)cc1 | 12900 | 80 | 536 | 7.76 ×10⁵ /M | 1.99 ×10⁵ /M | 12 | inhibition [3]: Active; inhibition [11]: Active; inhibition in vivo at 5 mg/kg [8]: 95%; inhibition [12]: inactive; inhibition in vivo at 5 mg/kg [13]: 45%; inhibition in vivo at 10 mg/kg [2]: 48%
COC(=O)CC[C@@H](NC(=O)[C@@H](Cc1cnc[nH]1)NC(=O)C(=O)c1cn(S(=O)(=O)c2ccc(C)cc2)c2ccccc12)C(=O)OC | 20200 | 3700 |  |  |  |  | 
Cc1ccc(S(=O)(=O)n2cc(C(=O)C(=O)N[C@@H](Cc3c[nH]c4ccccc34)C(=O)NCC(=O)O)c3ccccc32)cc1 | 2210 | 2 | 42 | 3.29 ×10⁵ /M | 3.36 ×10⁶ /M | 109 | Activity [14]: Non-toxic; inhibition [3]: Active; inhibition [11]: Active; Activity [15]: Non-toxic; Activity [16]: Non-toxic; inhibition in vivo at 5 mg/kg [8]: 96%; inhibition [12]: inactive; Activity [17]: Non-toxic; inhibition in vivo at 5 mg/kg [13]: 47%; inhibition in vivo at 10 mg/kg [2]: 49%
Cc1ccc(S(=O)(=O)n2cc(C(=O)C(=O)N[C@@H](Cc3cnc[nH]3)C(=O)O)c3ccccc32)cc1 | > 100000 | 2800 |  |  |  |  | 
NS(=O)(=O)c1ccc(-n2nc(C(F)(F)F)cc2-c2ccc(Br)cc2)cc1 | 13000 |  |  |  |  |  | 
COC(=O)CNC(=O)CNC(=O)C(=O)c1cn(S(=O)(=O)c2ccc(C)cc2)c2ccccc12 | 104000 | 100 | 97 | 1.81 ×10² /M | 2.08 ×10⁵ /M | 4660 | 
COC(=O)CC[C@H](NC(=O)[C@H](Cc1cnc[nH]1)NC(=O)C(=O)c1cn(S(=O)(=O)c2ccc(C)cc2)c2ccccc12)C(=O)OC | 76500 | 600 | 356 | 4.43 ×10⁴ /M | 3.02 ×10⁵ /M | 983 | 
CC(C)(C)Sc1c(CC(C)(C)C(=O)O)n(Cc2ccc(Cl)cc2)c2ccc(OCc3ccc4ccccc4n3)cc12 [QUIFLAPON] |  | 1600 |  |  |  |  | 
Cc1ccc(S(=O)(=O)n2cc(C(=O)C(=O)NCC(=O)O)c3ccccc32)cc1 | 90100 | 8.6 |  |  |  |  | 
Cc1ccc(S(=O)(=O)n2cc(C(=O)C(=O)N[C@H](Cc3cnc[nH]3)C(=O)N[C@H](CCC(=O)O)C(=O)O)c3ccccc32)cc1 | 151000 | 2330 |  |  |  |  | 

Reference: ChEMBL document CHEMBL3576775 (Eur J Med Chem, 2015)
